A word on the Ki: it is the dissociation constant of the complex between target and ligand, obtained from inhibition or displacement. One may read the Papp as a coefficient for how fast a substance crosses the barrier. In general, bioavailability refers to the share of a dose that reaches the circulation, judged against a reference dose that is usually intravenous. By half-life is commonly meant how long it takes for the measured level to halve. A high value points to slow loss. Usually clearance stands for the rate of elimination divided by the concentration. Higher therefore signals a high capacity for elimination.

Molecules are shown by their SMILES.

Data set [1] can be described thus: Selectivity for human factor 10a over thrombin.
The target of the next data set is Coagulation factor X (Homo sapiens, UniProt P00742). Description: Inhibition of human factor 10a. Summed up:
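Inhibition constant (Ki) measured against purified human factor Xa; each value is the average of two independent experiments (n = 2).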

Data set [2] in a line: Apparent permeability across human Caco-2 cells. Format: ADME, cell-based.
For another data set, the system named is Plasma. Description: Anticoagulant efficacy in human citreated plasma assessed as concentration required to double prothrombin time. Type of data set: functional.
Data set [3] in a line: Selectivity for human factor 10a over trypsin.
Data set [4] in a line: Oral bioavailability in dog. Format: ADME, organism-based, Canis lupus familiaris. To be noted: in vivo.
The nature of data set [5]: Half life in dog. Type of data set: ADME, organism-based, Canis lupus familiaris. The settings on record: in vivo.
Data set [6] is described as follows: Clearance in dog. Format: ADME, organism-based, Canis lupus familiaris. The settings on record: in vivo.
The nature of data set [7]: Selectivity for human factor 10a over factor 7a.

Sequence of Coagulation factor X (P00742 41-179 limits assumed): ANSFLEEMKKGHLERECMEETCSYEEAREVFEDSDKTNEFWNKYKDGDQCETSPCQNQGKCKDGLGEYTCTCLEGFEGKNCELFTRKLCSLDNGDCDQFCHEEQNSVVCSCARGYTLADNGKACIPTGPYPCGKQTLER
Sequence of Coagulation factor X (P00742 235-488 limits assumed): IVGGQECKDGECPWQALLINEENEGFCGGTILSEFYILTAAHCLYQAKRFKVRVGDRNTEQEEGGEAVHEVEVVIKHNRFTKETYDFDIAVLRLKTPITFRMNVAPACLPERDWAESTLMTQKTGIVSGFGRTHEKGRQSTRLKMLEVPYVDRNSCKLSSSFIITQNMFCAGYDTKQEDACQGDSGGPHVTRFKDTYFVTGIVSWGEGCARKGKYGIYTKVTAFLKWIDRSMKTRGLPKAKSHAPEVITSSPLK

For `CNC(=O)CN(C1CCCN(c2ccc(-n3ccccc3=O)cc2F)C1=O)S(=O)(=O)c1cc2ccc(Cl)nc2s1` (stereo unspecified), the Selectivity ratio in [1] and in [3] was greater than 1000 throughout. Also, the affinity on Coagulation factor X corresponds to a Ki of 0.037 nM. In data set [2], the Papp amounted to 0.1 ×10⁻⁶ cm/s. Also, the PT in the data set on Plasma came out at 4.2 µM.
For `CN(C)CCN(C)C(=O)CN([C@H]1CCCN(c2ccc(-n3ccccc3=O)cc2F)C1=O)S(=O)(=O)c1ccc2cc(Cl)ccc2c1`, the Selectivity ratio in data set [1] and in [3] was greater than 1000 in each case. At Coagulation factor X, the affinity, expressed as Ki, was 0.016 nM. Moreover, the bioavailability in [4] stood at 4%. In data set [5], this compound showed a half-life of 6.45 h. The compound also gave a clearance in data set [6] of 19.8 mL/min/kg. For the same compound, the PT in the data set with Plasma came to 1.7 µM.
Turning to `COc1ccc(OC2CCCN(c3ccc(-c4ccccc4S(C)(=O)=O)cc3F)C2=O)cc1` (stereo unspecified), the Selectivity ratio in [1], in data set [3] and in [7] was greater than 1000 in each case. Moreover, the Ki at Coagulation factor X worked out at 200 nM.
Turning to `COC(=O)CN(C1CCCN(c2ccc(-n3ccccc3=O)cc2)C1=O)S(=O)(=O)c1cc2ccc(Cl)nc2s1` (stereo unspecified), the Selectivity ratio in [1] and in [3] was greater than 1000 in each case. In addition, affinity at Coagulation factor X was put at a Ki of 0.043 nM. The apparent permeability coefficient (Papp) in data set [2] was determined as 3.5 ×10⁻⁶ cm/s. Further, the PT in the data set with Plasma is 4.4 µM.
For the compound `O=C1C(NS(=O)(=O)c2cc3ccc(Cl)nc3s2)CCCN1c1ccc(-n2ccccc2=O)cc1` (stereo unspecified), the Selectivity ratio in data set [1] and in data set [3] was greater than 1000 in each case. Besides, on Coagulation factor X, the affinity corresponds to a Ki of 0.05 nM. Moreover, the apparent permeability coefficient (Papp) in data set [2] amounted to 2 ×10⁻⁶ cm/s. Further, the PT in the data set on Plasma was found to be 15 µM.

Values taken from ChEMBL document CHEMBL1143881, “Sulfonamidolactam inhibitors of coagulation factor Xa” (Bioorg Med Chem Lett, 2008).
